Experimental data: ChEMBL document CHEMBL3352666, “Human Toll-like receptor 8-selective agonistic activities in 1-alkyl-1H-benzimidazol-2-amines” (J Med Chem, 2014)
Calls of active or inactive are those of the source. The calls are words filed in the database; no cut-off is given here.

Tests used:
[1] = biological target: T1, Toll-like receptor 9 (Homo sapiens) (UniProt Q9NR96); experiment: Agonist activity at human TLR9 stably expressed in HEK293 cells co-expressing secreted alkaline phosphatase assessed as NF-kappaB induction by liquid handler-assisted reporter gene assay; format: cell-based
T1 sequence (whole entry): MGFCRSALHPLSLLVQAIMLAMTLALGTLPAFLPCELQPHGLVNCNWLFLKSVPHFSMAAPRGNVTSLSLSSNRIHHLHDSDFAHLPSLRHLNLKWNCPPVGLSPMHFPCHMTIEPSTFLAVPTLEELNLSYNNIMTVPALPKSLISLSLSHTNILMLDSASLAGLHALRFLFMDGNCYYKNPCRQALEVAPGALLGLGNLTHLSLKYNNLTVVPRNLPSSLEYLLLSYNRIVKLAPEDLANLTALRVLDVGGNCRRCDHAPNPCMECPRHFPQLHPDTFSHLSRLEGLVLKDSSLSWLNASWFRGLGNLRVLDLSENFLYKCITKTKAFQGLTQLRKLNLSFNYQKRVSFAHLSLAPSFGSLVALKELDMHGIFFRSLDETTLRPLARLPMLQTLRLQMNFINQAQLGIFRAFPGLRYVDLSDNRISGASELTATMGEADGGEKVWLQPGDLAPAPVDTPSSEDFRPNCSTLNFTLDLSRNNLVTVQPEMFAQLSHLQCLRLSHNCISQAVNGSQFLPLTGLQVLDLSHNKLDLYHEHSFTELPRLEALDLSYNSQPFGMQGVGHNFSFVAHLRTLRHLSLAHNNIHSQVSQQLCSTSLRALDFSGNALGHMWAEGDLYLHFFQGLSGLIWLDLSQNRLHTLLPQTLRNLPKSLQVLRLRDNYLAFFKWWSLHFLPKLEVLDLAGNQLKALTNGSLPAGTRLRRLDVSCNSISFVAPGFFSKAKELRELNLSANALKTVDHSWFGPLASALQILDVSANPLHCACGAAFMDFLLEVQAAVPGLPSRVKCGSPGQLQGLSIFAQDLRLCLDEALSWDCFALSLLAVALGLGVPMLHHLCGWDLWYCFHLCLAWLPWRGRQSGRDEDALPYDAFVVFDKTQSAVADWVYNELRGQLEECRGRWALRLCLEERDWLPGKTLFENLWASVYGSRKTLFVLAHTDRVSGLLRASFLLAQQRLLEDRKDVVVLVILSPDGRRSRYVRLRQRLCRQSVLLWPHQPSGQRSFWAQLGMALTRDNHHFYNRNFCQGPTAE
Procedure, shortened: (§1)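 HEK293 reporter cells stably co-transfected with the respective human TLR or NOD receptor plus NF-κB/AP-1-driven secreted alkaline phosphatase, kept in selection medium. About 10^5 cells/ml were incubated with graded concentrations of test compound in 384-well format. Supernatant sAP was read colorimetrically at 620 nm with an alkaline phosphatase-specific chromogen in detection medium.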

[2] = biological target: T2, Toll-like receptor 7 (Homo sapiens) (UniProt Q9NYK1); experiment: Agonist activity at human TLR7 stably expressed in HEK293 cells co-expressing secreted alkaline phosphatase assessed as NF-kappaB induction by liquid handler-assisted reporter gene assay; format: cell-based; procedure, shortened: as §1
T2 sequence (whole entry): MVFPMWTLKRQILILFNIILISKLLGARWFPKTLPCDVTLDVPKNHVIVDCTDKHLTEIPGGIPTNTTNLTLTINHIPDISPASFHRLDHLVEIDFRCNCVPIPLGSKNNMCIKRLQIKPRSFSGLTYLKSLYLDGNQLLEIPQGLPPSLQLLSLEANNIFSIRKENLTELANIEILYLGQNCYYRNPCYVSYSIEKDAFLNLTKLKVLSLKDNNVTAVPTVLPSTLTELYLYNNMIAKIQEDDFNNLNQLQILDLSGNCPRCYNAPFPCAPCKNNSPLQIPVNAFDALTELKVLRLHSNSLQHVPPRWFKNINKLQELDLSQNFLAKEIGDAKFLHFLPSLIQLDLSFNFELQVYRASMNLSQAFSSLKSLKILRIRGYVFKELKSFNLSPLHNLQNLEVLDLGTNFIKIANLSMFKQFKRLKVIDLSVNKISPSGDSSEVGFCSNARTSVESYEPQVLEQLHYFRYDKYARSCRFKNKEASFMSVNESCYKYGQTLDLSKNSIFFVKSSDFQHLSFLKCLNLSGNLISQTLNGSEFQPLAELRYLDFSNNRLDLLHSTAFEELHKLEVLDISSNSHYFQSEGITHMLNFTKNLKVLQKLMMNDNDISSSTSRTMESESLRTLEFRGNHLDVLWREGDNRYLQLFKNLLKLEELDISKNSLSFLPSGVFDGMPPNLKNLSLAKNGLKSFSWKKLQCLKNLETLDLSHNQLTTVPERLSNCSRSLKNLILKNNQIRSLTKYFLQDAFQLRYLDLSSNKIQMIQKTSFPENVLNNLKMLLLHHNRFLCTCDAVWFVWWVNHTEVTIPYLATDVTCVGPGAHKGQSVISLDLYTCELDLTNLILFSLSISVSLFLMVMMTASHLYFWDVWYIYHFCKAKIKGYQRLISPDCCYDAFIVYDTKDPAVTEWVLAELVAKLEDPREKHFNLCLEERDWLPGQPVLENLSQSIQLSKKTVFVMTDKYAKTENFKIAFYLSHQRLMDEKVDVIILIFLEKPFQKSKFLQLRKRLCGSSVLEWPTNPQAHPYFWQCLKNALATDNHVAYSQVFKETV

| SMILES | Activity [1] | Activity [2] |
| --- | --- | --- |
| CCCCCn1c(N)nc2c(F)cccc21 | inactive | inactive |
| CCCCCn1c(N)nc2c([N+](=O)[O-])cccc21 | inactive | inactive |
| CCCCCn1c(N)nc2c(C(F)(F)F)cccc21 | inactive | inactive |
| CCCCCn1c(N)nc2c(Cc3ccccc3)cccc21 | inactive | inactive |
| CCCCCn1c(N)nc2c(-c3ccccc3)cccc21 | inactive | inactive |
| CCCCCn1c(N)nc2c(OCc3ccccc3)cccc21 | inactive | inactive |
| CCCCCn1c(N)nc2cnccc21 | inactive | inactive |
| CCCCCn1c(N)nc2cccnc21 | inactive | inactive |
| CCCCCn1c(N)nc2c(Br)cccc21 | inactive | inactive |
| CCCCCn1c(N)nc2cc3ccccc3cc21 | inactive | inactive |
| CCCCCn1c(N)nc2c(C)cccc21 | inactive | inactive |
| Nc1nc2ccccc2n1Cc1ccccc1 | inactive | inactive |
| CCCCCn1c(N)nc2ccc3ccccc3c21 | inactive | inactive |
| CCCCC1C(N)=Nc2ccccc21.Cl (configuration not stated) | inactive | inactive |
| CCCCCn1c(N)nc2ncccc21 | inactive | inactive |
| CCCCOC(=O)n1c(N)nc2ccccc21 | inactive | inactive |
| CCCCC1(O)C(N)=Nc2ccccc21 (configuration not stated) | inactive | inactive |
| CCCCCn1c(NC(C)=O)nc2ccccc21 | inactive | inactive |
| CCCCCn1c(N)nc2c(Cl)cccc21 | inactive | inactive |
| CCCCCn1c(N)nc2ccncc21 | inactive | inactive |
| NCc1cccc(Cn2c(N)nc3ccccc32)c1 | inactive | inactive |
